Columns and labels:
Format in all cases: functional
[1] = system: MCF7; test: Antiproliferative activity against human MCF7 cells at 100 uM after 48 hrs
[2] = Growth inhibition of human NCI-50 cells; conditions: NCI full human tumour cell panel
Summary of the method: (§1)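 NCI full human tumour cell panel covering leukemia, melanoma, lung, colon, renal, ovarian, breast, prostate and CNS subpanels. Five concentrations at 10-fold dilution were used: 10^-4, 10^-5, 10^-6, 10^-7 and 10^-8 M. GI50, the concentration giving 50% inhibition of net cell growth, was determined for each cell line.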

[3] = system: NCI-H460; test: Antiproliferative activity against human NCI-H460 cells at 100 uM after 48 hrs
[4] = system: M14; test: Growth inhibition of human M14 cells; summary of the method: as §1
[5] = system: OVCAR-8; test: Growth inhibition of human OVCAR8 cells; summary of the method: as §1
[6] = system: EKVX; test: Growth inhibition of human EKVX cells; summary of the method: as §1
[7] = system: BT-549; test: Growth inhibition of human BT549 cells; summary of the method: as §1
[8] = system: COLO 205; test: Growth inhibition of human COLO205 cells; summary of the method: as §1
[9] = system: SF-268; test: Antiproliferative activity against human SF268 cells at 100 uM after 48 hrs
[10] = system: LOX IMVI; test: Growth inhibition of human LOX IMVI cells; summary of the method: as §1
[11] = system: A549; test: Growth inhibition of human A549 cells; summary of the method: as §1
[12] = system: MCF7; test: Growth inhibition of human MCF7 cells; summary of the method: as §1
[13] = system: SR; test: Growth inhibition of human SR cells; summary of the method: as §1
[14] = system: NCI-H522; test: Growth inhibition of human NCI-522 cells; summary of the method: as §1
[15] = system: MOLT-4; test: Growth inhibition of human MOLT4 cells; summary of the method: as §1

Compound `N#Cc1c2ccccc2c2nnc3ccccc3n12` has an Activity [1] of 26%, a GI50 [2] of 33.9 µM and an Activity [3] of 21%. It also gave a GI50 [4] of 14.8 µM, a GI50 [5] of 11.2 µM and a GI50 [6] of 12.6 µM. It also gave a GI50 [7] of 12 µM, a GI50 [8] of 9.33 µM and an Activity [9] of 95%. For the same compound, the GI50 [10] was 6.46 µM, the GI50 [11] was 13.5 µM and the GI50 [12] was 14.1 µM.
`Cc1cccc2nnc3c4ccccc4c(C#N)n3c12` showed an Activity [1] of 69%, an Activity [3] of 50% and an Activity [9] of 88%.
Compound `Cc1cccc2c1nnc1c3ccccc3c(C#N)n21` has an Activity [1] of 72%, an Activity [3] of 118% and an Activity [9] of 105%.
For `COc1ccc2c(c1)nnc1c3ccccc3c(C#N)n21`, the Activity [1] was 63%, the Activity [3] was 86% and the Activity [9] was 104%.
`Cc1cc2nnc3c4ccccc4c(C#N)n3c2cc1C` showed an Activity [1] of 76%, an Activity [3] of 48% and an Activity [9] of 76%.
With `N#Cc1c2ccccc2c2nnc3cc(Cl)c(Cl)cc3n12` the Activity [1] was 80%, the GI50 [2] was 49 µM and the Activity [3] was 17%. For the same compound, the Activity [9] was 68%.
`N#Cc1c2ccccc2c2nnc3cc(Cl)ccc3n12` showed an Activity [1] of 109%, an Activity [3] of 109% and an Activity [9] of 114%.
Compound `N#Cc1c2ccccc2c2nnc3ccc(Cl)cc3n12` has an Activity [1] of 51%, an Activity [3] of 61% and an Activity [9] of 86%.
Compound `N#Cc1c2ccccc2c2nnc3cc(C(F)(F)F)ccc3n12` has an Activity [1] of 65%, a GI50 [2] of 53.7 µM and an Activity [3] of 6%. It also gave an Activity [9] of 82% and a GI50 [12] of 10.7 µM.
Compound `N#Cc1c2ccccc2c2nnc3ccc(C(F)(F)F)cc3n12` has an Activity [1] of 83%, a GI50 [13] of 0.214 µM and a GI50 [2] of 34.7 µM. The Activity [3] was 8%, the GI50 [6] was no more than 0.01 µM and the Activity [9] was 96%. For the same compound, the GI50 [14] was 17 µM and the GI50 [15] was 10.5 µM.
